Screens from PubChem BioAssay.
Rows were chosen to be rich in hits. Some 1.4% of all compounds tested hit in one or more screens of this group.
UBC9 SUMO inh: SUMOylation inhibition | P63279 | HTRF SUMOylation assay, SAE1/SAE2 + UBC9, in vitro | inhibition, % at 35 µM | 290,000 tested, 0.36% active | AID 2006; in the data active = inhibition above about 50%, passing the limit was not always enough
UCH37 inh: inhibitors of human deubiquitinating enzyme UCH37; Q9Y5K5; purified proteasome/UCH37, Ub-AMC cleavage fluorescence; inhibition, % (test concentration not listed); 330,000 tested, 0.33% active; AID 588478;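 active = mean inhibition over replicate wells above about 20%, limit read from the data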
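Material: Human UCH37 enzyme supplied as purified proteasome complex | Schedule: 30 min compound-proteasome preincubation then 25 min substrate reaction, room temperature | Detection: AMC fluorescence from Ub-AMC cleavage, excitation 355 nm, emission 460 nm | Benchmarks: Wells without proteasome as full block, compound-free enzyme plus substrate as uninhibited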
CTSL1 counter: counter-screen for PFM18AAP inhibitors: inhibitors of F. hepatica cathepsin L1 | inhibition, % at 5.96 µM | 300,000 tested, 0.49% active | AID 1906 | recombinant F. hepatica cathepsin L1, Z-Leu-Arg-MCA fluorescence;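 active = inhibition above the mean of all tested compounds plus 3 SD, set per screening campaign, cut at about 17% in these data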
Neddylation inh: blocks human cullin neddylation; P61081+Q13564; TR-FRET cullin neddylation, biochemical; inhibition, % at 25 µM; 360,000 tested, 0.58% active; AID 651699; in the data active = inhibition above about 36%
Target sequence (P61081 whole entry, looked up): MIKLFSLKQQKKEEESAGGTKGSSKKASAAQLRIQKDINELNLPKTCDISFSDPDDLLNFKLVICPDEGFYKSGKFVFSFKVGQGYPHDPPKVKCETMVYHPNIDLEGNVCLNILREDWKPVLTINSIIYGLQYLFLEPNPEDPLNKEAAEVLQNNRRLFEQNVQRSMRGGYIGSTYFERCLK
Target sequence (Q13564 whole entry, looked up): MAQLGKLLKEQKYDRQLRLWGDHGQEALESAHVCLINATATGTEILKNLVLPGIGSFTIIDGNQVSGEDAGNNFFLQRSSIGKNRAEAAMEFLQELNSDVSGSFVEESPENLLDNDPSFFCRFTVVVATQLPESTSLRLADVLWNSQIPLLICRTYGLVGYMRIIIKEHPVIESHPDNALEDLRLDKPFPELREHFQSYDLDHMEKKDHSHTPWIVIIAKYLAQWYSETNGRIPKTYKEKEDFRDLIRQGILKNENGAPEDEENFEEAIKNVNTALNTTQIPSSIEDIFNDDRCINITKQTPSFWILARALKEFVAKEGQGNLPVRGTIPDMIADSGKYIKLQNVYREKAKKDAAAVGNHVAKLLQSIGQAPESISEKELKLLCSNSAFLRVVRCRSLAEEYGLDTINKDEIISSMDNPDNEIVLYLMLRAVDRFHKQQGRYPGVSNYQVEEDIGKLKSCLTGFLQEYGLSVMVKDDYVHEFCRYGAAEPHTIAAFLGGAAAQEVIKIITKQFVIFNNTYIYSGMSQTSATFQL
Numbers stand for hits; n = inactive; x = no result given.

SMILES	UBC9 SUMO inh	UCH37 inh	CTSL1 counter	Neddylation inh
O=C(N/N=C/c1c(O)ccc2ccccc12)c1ccc[n+](CCO)c1	n	x	20	n
COc1ccccc1N1CC(C(=O)NCCC2=CCCCC2)CC1=O (stereo not given)	x	n	x	n
Cn1c(=O)c2nnn(N=C(c3ccccc3)C3CC3)c2n(C)c1=O	x	34	x	x
O=C(NN=Cc1ccccn1)c1cc(C2CC2)[nH]n1	x	n	x	x
COc1ccc(OC)c(/C=C/C(=O)OCC(=O)NC2CCCCCCC2)c1	x	n	x	59.3
CN(C)c1ccc(/C=N/NC(=O)CNC(=O)c2ccc3c(c2)OCCO3)cc1	n	x	n	58.0
COc1ccc(CNc2cc(NCCCO)c([N+](=O)[O-])c3nonc23)cc1	96	n	n	n
COc1ccc(-n2cc(-c3ccc(C)cc3)[n+]3c2SCC3)cc1	n	35	n	n
Cc1ccc(C(=O)C(OC(=O)CNC(=O)c2ccc(Cl)cc2)c2ccccc2)cc1 (stereo not given)	n	n	19.6	n
Cc1cc(Br)c(OCc2ccc(C(=O)N/N=C/c3ccc[nH]3)cc2)c(Br)c1	x	x	x	41.0
CN1c2ccccc2C(C)(C)C12C=Nc1c(ccc3ccccc13)O2 (stereo not given)	n	n	21.3	n
COC(=O)NN=C(C)c1ccc(OC(F)F)cc1OC(F)F	x	n	x	x
CN(CCO)c1nc(N)c2c(N)nc3c(c2c1C#N)CC(=O)N3C1CCCC1	101	n	n	x
O=C(NN=Cc1cccc(F)c1)NC1CCCCC1	x	n	x	x
CCOc1ccc(N=Nc2c(=O)[nH]n3c(=O)c4c([nH]c23)CCCC4)cc1	n	25	n	n
Cc1ccc(C=NNC(=O)CSc2nc3nc(C)cc(C)n3n2)cc1	x	n	x	x
COC(=O)c1ccccc1NC(=O)C(=O)NCC1CCCO1 (stereo not given)	n	n	n	n
CN1/C(=C\C(=O)C[n+]2cccc(Br)c2)C(C)(C)c2ccccc21	n	n	n	n
Cc1ccc(-c2nc3ncccc3o2)cc1NC(=O)C(C)(C)C	n	n	n	40.6
COc1ccccc1C(=O)NC(CCSC)C(=O)NCC(c1ccco1)N(C)C (stereo not given)	n	n	27.4	n
COc1ccc2nc(COC(=O)c3ccco3)c(C(C)=O)[n+]([O-])c2c1	n	n	n	n
COc1cccc(NC(=O)CN(C)C(=O)c2ccccc2OCc2c(C)noc2C)c1	x	n	27	n
Cc1cccc2nc3ccccc3cc12	x	n	n	39.0
CCOC(=O)C1=C(c2ccccc2)N=c2sc(=Cc3ccc(O)cc3)c(=O)n2C1c1cccs1 (stereo not given)	x	n	x	x
N#CC1=C(N)Oc2cc(O)ccc2C1c1ccncc1 (stereo not given)	n	n	n	n
SMILES	UBC9 SUMO inh	UCH37 inh	CTSL1 counter	Neddylation inh
O=C(CCC(=O)NN=Cc1ccc(Br)o1)NN=Cc1ccc(Br)o1	x	n	x	x
COc1ccc(C=NNC(N)=S)cc1	x	n	x	x
COc1cccc(C=NNC(=O)C(=O)NCc2ccco2)c1O	x	n	x	x
CCS(=O)(=O)C1=NN2C(=N)/C(=C\c3ccc(OC(=O)c4ccco4)c(OC)c3)C(=O)N=C2S1	n	x	n	n
COc1ccc(C(=O)C(OC(=O)CNC(=O)c2ccco2)c2ccccc2)cc1 (stereo not given)	n	n	33.2	n
COc1cccc(C(=NO)C2CC2c2ccc(Cl)cc2)c1 (stereo not given)	x	n	x	x
O=c1[nH]c2ccccc2nc1/C=C/c1ccccc1	n	n	n	42
CCCCCC(=O)N/N=C/c1ccc(N(C)C)cc1	n	x	n	42.5
Cc1ccc(C=NNC(=O)c2cncc(Br)c2)o1	x	n	x	x
COc1cc(C=NNc2ccc(C(F)(F)F)cn2)ccc1O	x	n	x	x
C(=C\c1cccc2ccccc12)/c1nnc(-c2cccs2)o1	n	n	n	47
CC(C)CC(=O)NC(=S)Nc1ccccc1N1CCCC1	n	n	20	n
CCC(C=NNC(=O)CCCCC(=O)NN=CC(CC)CC)CC	x	n	x	x
CS(=O)(=O)n1nc(-c2ccc(Cl)cc2)nc1N	n	n	n	n
Cc1ccc(NC2=C/C(=N\S(=O)(=O)c3cccs3)c3ccccc3C2=O)c(C)c1	n	65.2	88.2	n
Cc1ccc(CN2CCN(N=Cc3sccc3C)CC2)c(C)c1	x	n	x	x
Cc1ccc(C)c(S(=O)(=O)N2CCCN(C)CC2)c1	n	n	n	n
O=C(/C=C/c1ccco1)NC(=S)Nc1ccc(N2CCCC2)cc1	60	n	n	n
COc1ccc2ccccc2c1/C=N/NC(=O)c1cccc(C)c1	x	x	18	n
O=c1c(-c2ccc(O)cc2)coc2cc(O)ccc12	x	n	n	x
Cc1ccc(S(=O)(=O)NCC(=O)OC(C(=O)c2ccccc2)c2ccccc2)cc1 (stereo not given)	n	n	n	n
